Twelve molecules from ChEMBL document CHEMBL3244138, “New antiarrhythmic agents. 3. Primary beta-amino anilides” (J Med Chem, 1979) can be followed below.

The source made the active and inactive calls. The calls are words filed in the database; no cut-off is given here.

Broadly, the ED50 is the dose at which the effect has come halfway, by size or by number of responders. The bioavailability is dose-corrected exposure relative to a reference, in per cent. Read a low bioavailability as little systemic uptake.

Data set [1] has as its system Mus musculus. In words: Toxicity in mouse assessed as ataxia at 100 mg/kg, sc measured up to 20 mins. The format is organism-based. The arrangement: dose 100 mg/kg, route subcutaneous. The following applies: in vivo. In a few lines: (§1)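 Preliminary screen: drug dissolved in 0.9% saline and given subcutaneously at 100 mg/kg to groups of 10 mice. Animals were watched for 20 min for ataxia, convulsions, loss of righting reflex or death. Each sign was recorded as the number of animals affected out of 10 tested.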

The subject of data set [2] is Mus musculus. In words: Toxicity in mouse assessed as convulsion at 100 mg/kg, sc measured up to 20 mins. The format is organism-based. The arrangement: dose 100 mg/kg, route subcutaneous. The following applies: in vivo. The method in brief: as §1
Data set [3] deals with Mus musculus. Nature of the data set: Toxicity in mouse assessed as loss of righting reflex at 100 mg/kg, sc measured up to 20 mins. Conditions: in vivo. The arrangement: dose 100 mg/kg, route subcutaneous. The format is organism-based. The method in brief: as §1
Data set [4] deals with Mus musculus. Nature of the data set: Toxicity in mouse assessed as mortality at 100 mg/kg, sc measured up to 20 mins. The format is organism-based. The arrangement: dose 100 mg/kg, route subcutaneous. The following applies: in vivo. In a few lines:
as §1

Data set [5] deals with Mus musculus. Nature of the data set: Antiarrhythmic activity in sc dosed mouse assessed as protection against chloroform-induced fibrillation. The data set is classed as functional. The following applies: Heart. In a few lines: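 Mice (10 per dose) got at least three sc doses in 0.9% saline, chosen for low to high protection. After 20 min, chloroform vapour was given until respiration stopped, then fibrillation versus coordinated ventricular contraction was scored visually.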

The subject of data set [6] is Mus musculus. In words: Ratio of lidocaine ED50 to compound ED50 for antiarrhythmic activity sc dosed mouse assessed as protection against chloroform-induced fibrillation. The format is functional, Heart.
Data set [7] relates to Canis familiaris. Nature of the data set: Antiarrhythmic activity in left anterior descending coronary artery ligated myocardial infarction model of dog assessed as clearing value of ventricular ectopic beats at 0.5 mg/kg/min, iv. The format is functional, Canis lupus familiaris, Heart. In a few lines: (§2)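 Dogs with myocardial infarction from two-step ligation of the left anterior descending coronary artery were studied the day after ligation and given a drug infusion. Control percent ventricular ectopic beats, ventricular rate (beats/min) and mean arterial pressure (mmHg) were taken before infusion. Clearing values and dose were taken at the time of lowest ectopic-beat incidence; results are means and SD of 3–14 experiments.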

Data set [8] concerns Canis familiaris. Nature of the data set: Antiarrhythmic activity in left anterior descending coronary artery ligated myocardial infarction model of dog assessed as clearing value of ventricular rate at 0.5 mg/kg/min, iv. The data set is classed as functional, Canis lupus familiaris, Heart. The method in brief:
as §2

Data set [9] concerns Canis familiaris. In words: Antiarrhythmic activity in left anterior descending coronary artery ligated myocardial infarction model of dog assessed as mean arterial blood pressure at 0.5 mg/kg/min, iv. The data set is classed as functional, Canis lupus familiaris. In a few lines: as §2
The subject of data set [10] is Canis familiaris. In words: Antiarrhythmic activity in iv dosed left anterior descending coronary artery ligated myocardial infarction model of dog assessed as dose required for reduction of ectopic beats to <= 5%. The data set is classed as functional, Canis lupus familiaris, Heart. The method in brief:
as §2

The subject of data set [11] is Canis familiaris. Nature of the data set: Toxicity in iv dosed left anterior descending coronary artery ligated myocardial infarction model of dog assessed as dose required to cause death. The data set is classed as organism-based, Canis lupus familiaris. The following applies: in vivo. In a few lines:
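Baseline ectopic beats, ventricular rate and mean arterial pressure were recorded before drug infusion. Infusion was stopped at a toxic level, and the cumulative dose in mmol/kg causing death was recorded.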

For data set [12], the system named is Canis familiaris. In words: Toxicity in iv dosed left anterior descending coronary artery ligated myocardial infarction model of dog assessed as dose required to cause toxic effect. The format is organism-based, Canis lupus familiaris. The following applies: in vivo.
The nature of data set [13]: Oral bioavailability in dog. Conditions: in vivo. The format is ADME, organism-based, Canis lupus familiaris.
Data set [14] relates to Mus musculus. In words: Antiarrhythmic activity in mouse assessed as protection against chloroform-induced fibrillation at 100 mg/kg, sc. Details: dose 100 mg/kg. The following applies: Heart. The format is functional, organism-based. In a few lines:
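Preliminary screen: single 100 mg/kg sc dose in 0.9% saline to 10 mice. After 20 min, each mouse was held in chloroform-saturated air until respiration ceased, and the thorax was opened at once. A mouse counted as protected if ventricular contractions were coordinated rather than fibrillating. Read-out is the number protected of 10.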

For data set [15], the system named is Mus musculus. In words: Toxicity in mouse assessed as ataxia at 200 mg/kg, sc measured up to 20 mins. The format is organism-based. Details: dose 200 mg/kg, route subcutaneous. The following applies: in vivo. The method in brief: (§3)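 Mice (10 per dose) received drug sc in 0.9% saline and were watched for 20 min for ataxia, convulsions, loss of righting reflex and death, before chloroform exposure. Read-out is the number affected of 10 tested.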

Data set [16] has as its system Mus musculus. Nature of the data set: Toxicity in mouse assessed as loss of righting reflex at 200 mg/kg, sc measured up to 20 mins. The format is organism-based. Details: dose 200 mg/kg, route subcutaneous. Conditions: in vivo. In a few lines: as §3
For data set [17], the system named is Canis familiaris. Nature of the data set: Toxicity in iv dosed left anterior descending coronary artery ligated myocardial infarction model of dog assessed as dose required to cause convulsion. The format is organism-based, Canis lupus familiaris. The following applies: in vivo.
Data set [18] deals with Canis familiaris. Nature of the data set: Cardiovascular toxicity in iv dosed left anterior descending coronary artery ligated myocardial infarction model of dog. The format is organism-based, Canis lupus familiaris. The following applies: in vivo.
In data set [19] the test system is Canis familiaris. Nature of the data set: Toxicity in iv dosed left anterior descending coronary artery ligated myocardial infarction model of dog at 0.20 mmol/kg, iv. The data set is classed as organism-based, Canis lupus familiaris. The following applies: in vivo.
Data set [20] concerns Canis familiaris. Nature of the data set: Toxicity in iv dosed left anterior descending coronary artery ligated myocardial infarction model of dog at 0.25 mmol/kg, iv. The following applies: in vivo. The format is organism-based, Canis lupus familiaris.
The subject of data set [21] is Canis familiaris. Nature of the data set: Toxicity in left anterior descending coronary artery ligated myocardial infarction model of dog at […], iv. The format is organism-based, Canis lupus familiaris. Conditions: in vivo.

Turning to `CCN(C(=O)CC(C)N)c1c(C)cccc1C.O.O=C(O)C(O)C(O)C(=O)O` (centres undefined), the Activity entry in [1] and in [2] was “Toxic” in each case.

On to `Cc1cccc(C)c1NC(=O)CC(C)(C)N.Cl`, for which the Activity result in [1] is reported as “Non-toxic”; in data set [2], “Non-toxic”; in data set [3], “Non-toxic”; in [4], “Non-toxic”; in data set [7] it was 39%; in data set [8] it was 138 bpm. For the same molecule, the Activity came out at 95 mmHg in data set [9], 0.04 mmol/kg in data set [10] and 0.17 mmol/kg in [11]. Besides, in data set [5], the ED50 was determined as 250 µmol/kg. Moreover, in [6], the “Ratio ED50” value is recorded as 1.

Turning to `Cc1cccc(C)c1NC(=O)CC(C)N.Cl` (centres undefined), the Activity result in [1] is “Non-toxic”; in data set [2], “Non-toxic”; in data set [3], “Non-toxic”; in data set [4] it was “Non-toxic”; in data set [7] it was 0%; in data set [8], 148 bpm. In addition, the Activity in [9] turned out to be 97 mmHg; in data set [10], 0.1 mmol/kg; in data set [12] it was 0.33 mmol/kg. In [5], the ED50 was 460 µmol/kg. Further, in data set [6], the “Ratio ED50” value worked out at 0.6. This molecule also displayed a bioavailability in [13] of more than 90%.

`Cc1cccc(C)c1N(C)C(=O)CC(C)N.O.O=C(O)C(O)C(O)C(=O)O` (centres undefined): the Activity entry is “Toxic” in data set [1], “Non-toxic” in data set [3] and “Non-toxic” in [4].

`CCC(N)CC(=O)Nc1c(C)cccc1C.Cl` (centres undefined): the Activity result in [1], in data set [2], in data set [3] and in data set [4] was “Non-toxic” each time. Further, the ED50 in data set [5] was 380 µmol/kg. The “Ratio ED50” value in data set [6] amounted to 0.7.

Regarding `CCc1cccc(C)c1NC(=O)CC(C)N.Cl` (centres undefined), the Activity result in [1], in data set [2], in data set [3] and in data set [4] was “Non-toxic” in each case. Moreover, the ED50 in data set [5] was determined as 540 µmol/kg. In addition, in [6], the “Ratio ED50” value stood at 0.5.

For `Cc1cccc(C)c1N(C)C(=O)CCN.Cl.O`, in data set [14], the outcome was inactive. In addition, the Activity result was “Non-toxic” in data set [1]; “Non-toxic” in [2]; “Non-toxic” in [3]; “Non-toxic” in [4]; “Toxic” in [15]; “Non-toxic” in [16].

For the molecule `CCN(CC)CC(=O)Nc1c(C)cccc1C` [LIDOCAINE], the result in data set [14] was Active. Besides, the Activity result in data set [1] is “Toxic”; in data set [2] it was “Toxic”; in data set [3], “Toxic”; in data set [4], “Non-toxic”; in [7] it was 4%; in [8], 133 bpm. For the same molecule, the Activity was 101 mmHg in data set [9], 0.21 mmol/kg in data set [10] and 0.27 mmol/kg in data set [12]. The ED50 in data set [5] was found to be 260 µmol/kg. Besides, the “Ratio ED50” value in data set [6] worked out at 1.

For the molecule `CCc1cccc(C)c1NC(=O)CCN.Cl`, the Activity result in [1], in data set [2], in data set [3] and in data set [4] was “Non-toxic” each time. For the same molecule, the ED50 in data set [5] was 1990 µmol/kg. Further, the “Ratio ED50” value in data set [6] is listed as 0.1.

In the case of `CCN(CC)CCC(=O)Nc1c(C)cccc1C`, the Activity entry is recorded as “Toxic” in data set [1]; “Non-toxic” in [3]; “Non-toxic” in data set [4]; 15% in data set [7]; 132 bpm in data set [8]; 115 mmHg in data set [9]. The Activity in data set [10] was 0.01 mmol/kg; in data set [17], 0.04 mmol/kg; in data set [18], “Toxic”; in data set [19], “Toxic”; in data set [20], “Toxic”. Further, the ED50 in data set [5] came out at 280 µmol/kg. The “Ratio ED50” value in data set [6] stood at 0.9.

`Cc1cccc(C)c1NC(=O)C(C)N` (centres undefined) [TOCAINIDE]: the Activity entry is recorded as “Non-toxic” in data set [2]; “Non-toxic” in [3]; “Non-toxic” in data set [4]; 2% in data set [7]; 148 bpm in data set [8]; 108 mmHg in data set [9]. The Activity in data set [10] worked out at 0.32 mmol/kg; in [12] it was 0.3 mmol/kg. Also, the ED50 in data set [5] was 1300 µmol/kg. For the same molecule, the “Ratio ED50” value in data set [6] is 0.2.

With `Cc1cccc(C)c1NC(=O)CCN.Cl`, the Activity result in data set [1] was “Non-toxic”; in data set [2], “Non-toxic”; in [3], “Non-toxic”; in data set [4], “Non-toxic”; in [7], 5%; in data set [8], 120 bpm. Also, the Activity in [9] is 85 mmHg; in [10], 0.23 mmol/kg; in data set [21], “Non-toxic”. Also, the ED50 in data set [5] stood at 560 µmol/kg. In addition, the “Ratio ED50” value in [6] is reported as 0.5.
